Screens as filed in PubChem BioAssay.
NRP1-CendR mod – alters CendR peptide binding to human NRP-1; inhibition, % at 25 µM; O14786; FAM-RPARPAR peptide binding to NRP-1, fluorescence polarization; actives 0.85% (n = 360,000);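 active = inhibition or corrected inhibition above about 18%, plus a signal ratio from 0.5 to 1.5, limit read from the data, passing the limit was not always enough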
HTR2A ag – agonists of mouse serotonin 5-HT2A receptor (HTR2A) | P35363 | CHO-K1 mHTR2A beta-arrestin complementation, luminescence; percent of 30 µM serotonin response | activation, % at 7.6 µM | actives 0.66% (n = 360,000);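 active = activation above a run cutoff, the mean activation of all tested compounds plus 3 SD, cut at about 14% in these data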;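 note: 0% = plate median of compound wells and 100% = 30 µM serotonin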
Arr AP2 block – inhibitors of human beta-arrestin and AP2 interaction; AID 504490; FITC-arrestin peptide / GST-AP2 beads, flow cytometry; AP2 beta2 appendage carries R879A mutation; actives 0.31% (n = 340,000); inhibition, % at 10 µM;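 active = inhibition above a set limit, near 3 SD of compounds lacking own fluorescence, cut at about 54% in these data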;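 note: plate controls were DMSO wells for no effect and 5 µM unlabelled arrestin peptide for full effect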
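System: GST-AP2 R879A bound to glutathione beads, E. coli-expressed. Also added: 50 nM FITC-arrestin peptide. Schedule: compound with beads 12 min RT, then probe 1 h RT. Signal: bead flow cytometry, FITC channel. Read-out basis: percent response.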
PfM18AAP inh – blocks P. falciparum M18 aspartyl aminopeptidase | recombinant PfM18AAP, H-Glu-NHMec fluorogenic cleavage | inhibition, % at 7.35 µM | actives 1.2% (n = 290,000);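 active = inhibition above the campaign mean inhibition over all tested compounds plus 3 SD, cut at about 28% in these data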;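 note: 0% = plate median of test compound wells and 100% = 2 mM ZnCl2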
HGIII-sPLA2 inh – Inhibits HGIII-sPLA2 liposome hydrolysis, primary screen; Q9NZ20; QFRET BODIPY PC-A2 liposome hydrolysis, fluorescence; inhibition, % at 12.2 µM; actives 0.56% (n = 370,000); AID 743126;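 active = inhibition above mean plus 3 SD of compounds lying within the high and low control bounds, cut at about 19% in these data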;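 note: 0% = median of test compound wells and 100% = no enzyme DMSO wells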
Target sequence (Q9NZ20 whole entry, looked up): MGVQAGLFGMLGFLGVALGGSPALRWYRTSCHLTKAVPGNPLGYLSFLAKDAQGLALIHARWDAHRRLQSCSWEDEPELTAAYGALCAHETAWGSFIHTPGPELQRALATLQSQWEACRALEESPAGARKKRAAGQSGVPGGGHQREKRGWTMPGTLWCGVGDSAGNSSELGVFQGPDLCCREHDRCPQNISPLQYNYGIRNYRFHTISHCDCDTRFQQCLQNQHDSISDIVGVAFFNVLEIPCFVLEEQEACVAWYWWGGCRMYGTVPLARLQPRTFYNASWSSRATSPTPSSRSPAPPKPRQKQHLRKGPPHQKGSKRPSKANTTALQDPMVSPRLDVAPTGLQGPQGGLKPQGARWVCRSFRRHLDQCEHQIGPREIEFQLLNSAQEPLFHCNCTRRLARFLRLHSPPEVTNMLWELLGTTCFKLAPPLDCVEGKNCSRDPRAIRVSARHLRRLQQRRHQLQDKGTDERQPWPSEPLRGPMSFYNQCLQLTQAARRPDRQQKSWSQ
Hep lipid drop – hepatic lipid droplet formation modulation; AML12 mouse hepatocytes, oleate lipid droplets, BODIPY imaging; inhibition, % at 6.5 µM; actives 0.4% (n = 240,000); AID 1656;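 active = lipid droplet intensity inhibited by at least 50%, with more than 500 cells counted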
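Assay system: AML12 mouse liver cells | Compound: 6.5 µM single-point dosing | Schedule: Overnight exposure | Technique: Fluorescence imaging, 20x objective, two fields per well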
Starred values were filed as active, the others as inactive; x = not tested or not shown. The list is not random: actives were taken first. Their share in the collection is about 3.3%.

SMILES	NRP1-CendR mod	HTR2A ag	Arr AP2 block	PfM18AAP inh	HGIII-sPLA2 inh	Hep lipid drop
COc1ccc(CCC(=O)N2CCCc3ccccc32)cc1	28*	4	1	-4	-5	-41
C#CCCOC(=O)N1C2=NC(C(=O)OC)=C(C(=O)OC)[C@@H]3N(C)c4ccccc4[C@]23C[C@H]1CO	26*	4	-4	x	-6	x
Cc1ccc(Nc2nc(N/N=C/c3c[nH]c4ccccc34)nc(N3CCOCC3)n2)cc1	0	-6	1	6	-13	126*
CC(C)Oc1ccc(F)cc1-c1cc(C(=O)NCc2ccc(F)cc2)[nH]n1	27*	-8	x	x	-18	x
COc1cccc(CNC(=O)Cn2c(-c3ccccc3)cc(C(C)=O)c2C)c1OC	x	x	x	x	-1	x
COc1cccc(NS(=O)(=O)c2ccc(C)c(C(=O)N3CCCCC3)c2)c1	20*	-9	-1	6	-9	-13
O=C(C[C@@H]1C[C@H]2c3cc(NC(=O)Nc4ccccc4F)ccc3O[C@H]2[C@H](CO)O1)NCC(F)(F)F	-3	1	x	x	-6	x
CN1C(=O)c2oc3ccccc3c(=O)c2C1c1ccccn1 (stereo not drawn)	33*	4	-6	6	-1	-3
CCOC(=O)C1=CCN(S(=O)(=O)c2ccccc2C)C1c1cccc(Cl)c1 (stereo not drawn)	3	-3	x	x	0	x
CC(C)C(=O)Nc1ccc(Nc2ccccc2)cc1	0	-4	10	10	1	-22
CCN1C(=O)N[C@H]2C[C@@H](c3ccccc3)[C@@H](C)[C@@H](C(=O)N3CCCC3)C[C@H]21	x	x	x	x	0	x
O=C(CCc1ccc(Oc2cc([N+](=O)[O-])cc([N+](=O)[O-])c2)cc1)N1CCCCCC1	26*	0	30	4	1	0
C#CCOc1nc(C)cc(C)c1S(=O)(=O)c1ccccc1C	35*	3	-4	-12	-5	x
CC(C)=CC(=O)NCC1CCN(C(=O)C(=O)c2cc3ccccc3o2)CC1	x	x	x	x	0	x
Nc1[nH]c(C(=O)c2ccccc2)c(-c2ccccn2)c1C(=O)c1c[nH]c2ccc(Br)cc12	x	x	x	x	1	x
O=C(CN(C(=O)CNC(=O)c1ccco1)c1ccc2c(c1)OCCO2)NC1CCCC1	21*	-1	-3	-9	-2	4
COc1ccc2c(c1)c(C(=O)N/N=C/c1ccc(Br)cc1)c(C)n2C	26*	-5	15	-16	-1	5
COC(=O)/C=C1\C(=O)N(c2nc3ccccc3s2)C(=S)N1c1ccc(F)cc1	27*	2	6	2	-1	x
CC(=O)Nc1ccc(Nc2nnc(-c3ccc(C)c(S(N)(=O)=O)c3)c3ccccc23)cc1	1	-5	9	3	-2	0
O=C(Nc1cccc(C(=O)N2CCOCC2)c1)c1ccc([N+](=O)[O-])cc1	19*	7	-8	2	4	-2
CC(C)C1Nc2ccc(C(=O)NC3CCCCC3)cc2NC1=O (stereo not drawn)	15	2	1	8	x	4
Nc1cc(Cl)ccc1C(=O)OCC(=O)N1CCOCC1	7	10	-13	4	10	4
N#Cc1ccc(OCc2nnc(SCC(=O)c3ccccc3)n2-c2ccccc2)cc1	31*	-3	8	2	-22	-7
CC12CC3(C)CC(C)(C1)CC(C(=O)NCc1ccccn1)(C2)C3	4	-1	37	-4	3	6
COc1cccc(C=C2SC(=S)N(Cc3ccco3)C2=O)c1OC	x	x	x	x	1	x
SMILES	NRP1-CendR mod	HTR2A ag	Arr AP2 block	PfM18AAP inh	HGIII-sPLA2 inh	Hep lipid drop
CC(C)(C)OC(=O)C[C@H]1C/C=C\C[C@H](CC(=O)N(CCO)Cc2ccccc2)C(=O)N[C@@H](Cc2ccccc2)COC1=O	30*	-4	-1	x	-9	x
COc1ccc(S(=O)(=O)Nc2ccc3c(c2)C(=O)N([C@H](C)CO)C[C@H](C)[C@@H](CN(C)S(=O)(=O)c2cn(C)cn2)OCCCC[C@H](C)O3)cc1	-7	4	x	x	-15	x
Cc1c(C)[n+](=O)c(C)c(C)n1[O-]	29*	4	0	x	6	x
O=C(c1ccccc1)N1CCC(Oc2cccnc2)CC1	x	x	x	x	1	x
COC(=O)[C@]12C[C@H](CC(=O)NCc3cccc(C(F)(F)F)c3)C(=O)N(CCc3ccc(OC)c(OC)c3)C1=C[C@H](C(C)C)O[C@@H]2C1CC1	x	x	x	x	-4	x
O=C(CSc1nncs1)NNC(=O)c1ccccc1Br	20*	-2	-13	x	-4	x
COc1ccc(N2CCN(C(=O)c3ccc(COc4ccc([N+](=O)[O-])cc4)o3)CC2)cc1	12	-1	3	2	0	11
O=C1C=C(c2cccc3c2Oc2ccccc2S3)C[C@@H](c2ccc(Cl)cc2)C1	29*	4	1	x	3	x
O=C(Cn1ccc(NC(=O)OCc2ccccc2)nc1=O)NCCCn1ccnc1	33*	-1	2	x	3	x
CCOc1ccc(C(=O)OCC(=O)Nc2ccc3c(c2)OCCO3)cc1OC	25*	0	6	x	1	x
Cc1ccc(NC(=S)NN2CCN(C)CC2)c(C)c1	-11	0	-10	2	1	6
Cc1ccc(-c2nnn(CC(=O)N(CC(=O)NC3CCCCC3)c3cnc4ccccc4c3)n2)o1	12	-2	9	32*	-20	x
CCOC(=O)C(NC(=O)c1ccccc1)(OCc1ccc(F)cc1)C(F)(F)F (stereo not drawn)	2	-1	-1	-1	-5	43
CCN1CCN(c2nc(C)nc3c2sc(=S)n3C)CC1	8	11	4	34*	3	12
O=C(CNC(=O)c1cccs1)Nc1ccncc1	3	2	-12	x	3	x
O=S(=O)(c1cccc2ccccc12)N1CCC2CC1c1cc(Cl)ccc12 (stereo not drawn)	2	-6	4	x	7	x
C=C1CCN([C@@H](CC(C)C)C(=O)O)S(=O)(=O)c2ccccc21	25*	-1	-6	x	8	x
O=C1c2c(O)cc(O)cc2O[C@H](c2ccc(O)c(O)c2)[C@@H]1O	x	x	x	82*	x	1
O=C1OC(/C(=C\NCc2ccccc2)[N+](=O)[O-])c2ccccc21 (stereo not drawn)	2	-1	-2	23	3	-13
Nc1ccc(Oc2ncccn2)cc1	14	3	3	28*	12	x
CC1(C(=O)NCc2cccc3ccccc23)CCN1Cc1ccc2ccccc2c1 (stereo not drawn)	-1	-7	x	x	-18	x
CCCCNC(=O)c1ccc2nc(-c3ccco3)c(-c3ccco3)nc2c1	0	0	40	2	7	12
O=C(c1ccc(C#Cc2ccccc2)o1)N1CCN(c2ccccn2)CC1	40*	1	13	10	-18	x
CCOC(=O)C1=CCC(c2ccccc2)N(S(C)(=O)=O)C1 (stereo not drawn)	x	x	x	x	7	x
